Assay results from ChEMBL document CHEMBL1147147 (J Med Chem, 2007).

Tests used:
Clostridium botulinum [1] = assay: Inhibition of botulinum neurotoxin serotype A light chain metalloprotease at 50 uM
Summary of the method: (§1)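 Percent inhibition of BoNT/A light chain metalloprotease activity was measured at a single inhibitor concentration, by a method described in earlier work, in duplicate.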

[2] = Inhibition of botulinum neurotoxin serotype A light chain metalloprotease; set-up: species or system Clostridium botulinum
Summary of the method: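 Metalloprotease activity of the BoNT/A light chain was measured by a method described in earlier work. IC50 was derived from concentration-versus-inhibition plots using seven or nine concentrations per inhibitor, averaged from duplicate determinations.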

Clostridium botulinum [3] = assay: Inhibition of botulinum neurotoxin serotype A light chain metalloprotease at 20 uM; summary of the method: as §1

COC(=O)CCC(C)[C@H]1CC[C@H]2[C@@H]3[C@H](OC(C)=O)C[C@@H]4C[C@H](OCCNCCNc5ccnc6cc(Cl)ccc56)CC[C@]4(C)[C@H]3CC(OC(C)=O)[C@]12C (stereo partly specified)
inhibition (Clostridium botulinum [1]): 62%

Nc1ccnc2cc(Cl)ccc12
inhibition (Clostridium botulinum [1]): 12%

COC(=O)CCC(C)[C@H]1CC[C@H]2[C@@H]3[C@H](OC(C)=O)C[C@@H]4C[C@H](NCCNc5ccnc6cc(Cl)ccc56)CC[C@]4(C)[C@H]3C[C@H](OC(C)=O)[C@]12C (stereo partly specified)
IC50 [2]: 7 µM
inhibition (Clostridium botulinum [1]): 90%

COC(=O)CCC(C)[C@H]1CC[C@H]2[C@@H]3[C@H](OC(C)=O)C[C@@H]4C[C@H](N)CC[C@]4(C)[C@H]3C[C@H](OC(C)=O)[C@]12C (stereo partly specified)
inhibition (Clostridium botulinum [1]): 13%

COC(=O)CCC(C)[C@H]1CC[C@H]2[C@@H]3[C@H](OC(C)=O)C[C@@H]4C[C@H](OCCNc5ccnc6cc(Cl)ccc56)CC[C@]4(C)[C@H]3CC(OC(C)=O)[C@]12C (stereo partly specified)
inhibition (Clostridium botulinum [1]): 9%

COC(=O)CCC(C)[C@H]1CC[C@H]2[C@@H]3[C@H](OC(C)=O)C[C@@H]4C[C@@H](NCCNc5ccnc6cc(Cl)ccc56)CC[C@]4(C)[C@H]3C[C@H](OC(C)=O)[C@]12C (stereo partly specified)
IC50 [2]: 17 µM
inhibition (Clostridium botulinum [1]): 80%

COC(=O)CCC(C)[C@H]1CC[C@H]2[C@@H]3[C@H](OC(C)=O)C[C@@H]4C[C@H](OC(C)=O)CC[C@]4(C)[C@H]3C[C@H](OC(C)=O)[C@]12C (stereo partly specified)
inhibition (Clostridium botulinum [1]): 0%

Clc1ccc2c(NCCCN(CCCNc3ccnc4cc(Cl)ccc34)CCCNc3ccnc4cc(Cl)ccc34)ccnc2c1
IC50 [2]: 3.2 µM
inhibition (Clostridium botulinum [3]): 67%
